Laboratory results reported in ChEMBL document CHEMBL4265907, “Design, synthesis and pharmacological evaluation of N4,N6-disubstituted pyrimidine-4,6-diamine derivatives as potent EGFR inhibitors in non-small cell lung cancer” (Eur J Med Chem, 2018).

Legend:
[1] = target: Vascular endothelial growth factor receptor 2 (Homo sapiens) (UniProt P35968); test: Inhibition of N-terminal GST-tagged human KDR cytoplasmic domain (790 to 1356 residues) expressed in baculovirus expression system at […] using FAM-labeled peptide as substrate after 10 mins by mobility shift assay relative to control
Summary of the method: (§1)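 Caliper mobility-shift kinase assay. Kinase in kinase base buffer was preincubated with compound for 10 min at room temperature. FAM-labelled peptide and ATP at Km were then added, and the reaction ran at 28 °C until quenched with buffer. Screening concentration was 1 µM. Percent inhibition = (max − conversion)/(max − min) × 100, with DMSO as max and a low control as min.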

[2] = target: Fibroblast growth factor receptor 1 (Homo sapiens) (UniProt P11362); test: Inhibition of N-terminal GST-tagged human FGFR1 cytoplasmic domain (398 to 822 residues) expressed in baculovirus expression system at […] using FAM-labeled peptide as substrate after 10 mins by mobility shift assay relative to control; summary of the method: as §1
[3] = target: Epidermal growth factor receptor (Homo sapiens, UniProt P00533, DEL747/DEL747-750); test: Inhibition of N-terminal GST-tagged human EGFR del 747-750 mutant cytoplasmic domain expressed in baculovirus expression system using FAM-labeled peptide as substrate after 10 mins by mobility shift assay
[4] = target: Epidermal growth factor receptor (Homo sapiens, UniProt P00533); test: Inhibition of N-terminal GST-tagged wild type human EGFR cytoplasmic domain (669 to 1210 residues) expressed in baculovirus expression system using FAM-labeled peptide as substrate after 10 mins by mobility shift assay
Epidermal growth factor receptor (Homo sapiens, UniProt P00533), sequence (P00533 whole entry, the tested form may be a part): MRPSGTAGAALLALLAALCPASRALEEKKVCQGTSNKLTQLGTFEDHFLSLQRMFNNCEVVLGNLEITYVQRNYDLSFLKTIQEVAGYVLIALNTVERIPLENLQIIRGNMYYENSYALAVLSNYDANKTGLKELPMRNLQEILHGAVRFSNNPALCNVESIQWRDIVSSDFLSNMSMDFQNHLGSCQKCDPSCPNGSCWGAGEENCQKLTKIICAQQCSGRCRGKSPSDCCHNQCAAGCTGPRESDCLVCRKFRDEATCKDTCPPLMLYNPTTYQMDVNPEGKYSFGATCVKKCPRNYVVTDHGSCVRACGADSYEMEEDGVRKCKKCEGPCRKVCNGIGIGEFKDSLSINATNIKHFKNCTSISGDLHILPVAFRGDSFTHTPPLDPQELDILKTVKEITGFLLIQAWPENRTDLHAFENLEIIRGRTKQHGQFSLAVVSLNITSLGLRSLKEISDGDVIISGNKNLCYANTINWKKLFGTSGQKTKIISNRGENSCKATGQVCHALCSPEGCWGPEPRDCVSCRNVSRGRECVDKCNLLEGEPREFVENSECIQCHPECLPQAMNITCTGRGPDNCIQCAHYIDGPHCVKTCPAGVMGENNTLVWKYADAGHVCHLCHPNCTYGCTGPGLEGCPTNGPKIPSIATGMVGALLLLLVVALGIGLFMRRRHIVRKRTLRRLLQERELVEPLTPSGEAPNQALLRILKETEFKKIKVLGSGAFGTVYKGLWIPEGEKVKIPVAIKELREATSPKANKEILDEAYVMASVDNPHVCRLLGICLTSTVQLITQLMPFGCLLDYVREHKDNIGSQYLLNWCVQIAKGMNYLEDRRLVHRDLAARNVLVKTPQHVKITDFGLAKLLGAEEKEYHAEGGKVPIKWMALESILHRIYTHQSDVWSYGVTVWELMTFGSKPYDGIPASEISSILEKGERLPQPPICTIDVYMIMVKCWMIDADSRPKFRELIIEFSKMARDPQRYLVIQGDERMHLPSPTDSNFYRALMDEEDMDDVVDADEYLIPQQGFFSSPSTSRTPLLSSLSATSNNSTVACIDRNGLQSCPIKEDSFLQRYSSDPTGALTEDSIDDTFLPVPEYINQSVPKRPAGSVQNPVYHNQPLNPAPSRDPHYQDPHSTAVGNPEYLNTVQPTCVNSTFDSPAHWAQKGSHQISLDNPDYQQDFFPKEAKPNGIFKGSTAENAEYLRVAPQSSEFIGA

Epidermal growth factor receptor (Homo sapiens, UniProt P00533, DEL747/DEL747-750), sequence (P00533 with tags, fused parts or gaps DEL747/DEL747-750 limits assumed): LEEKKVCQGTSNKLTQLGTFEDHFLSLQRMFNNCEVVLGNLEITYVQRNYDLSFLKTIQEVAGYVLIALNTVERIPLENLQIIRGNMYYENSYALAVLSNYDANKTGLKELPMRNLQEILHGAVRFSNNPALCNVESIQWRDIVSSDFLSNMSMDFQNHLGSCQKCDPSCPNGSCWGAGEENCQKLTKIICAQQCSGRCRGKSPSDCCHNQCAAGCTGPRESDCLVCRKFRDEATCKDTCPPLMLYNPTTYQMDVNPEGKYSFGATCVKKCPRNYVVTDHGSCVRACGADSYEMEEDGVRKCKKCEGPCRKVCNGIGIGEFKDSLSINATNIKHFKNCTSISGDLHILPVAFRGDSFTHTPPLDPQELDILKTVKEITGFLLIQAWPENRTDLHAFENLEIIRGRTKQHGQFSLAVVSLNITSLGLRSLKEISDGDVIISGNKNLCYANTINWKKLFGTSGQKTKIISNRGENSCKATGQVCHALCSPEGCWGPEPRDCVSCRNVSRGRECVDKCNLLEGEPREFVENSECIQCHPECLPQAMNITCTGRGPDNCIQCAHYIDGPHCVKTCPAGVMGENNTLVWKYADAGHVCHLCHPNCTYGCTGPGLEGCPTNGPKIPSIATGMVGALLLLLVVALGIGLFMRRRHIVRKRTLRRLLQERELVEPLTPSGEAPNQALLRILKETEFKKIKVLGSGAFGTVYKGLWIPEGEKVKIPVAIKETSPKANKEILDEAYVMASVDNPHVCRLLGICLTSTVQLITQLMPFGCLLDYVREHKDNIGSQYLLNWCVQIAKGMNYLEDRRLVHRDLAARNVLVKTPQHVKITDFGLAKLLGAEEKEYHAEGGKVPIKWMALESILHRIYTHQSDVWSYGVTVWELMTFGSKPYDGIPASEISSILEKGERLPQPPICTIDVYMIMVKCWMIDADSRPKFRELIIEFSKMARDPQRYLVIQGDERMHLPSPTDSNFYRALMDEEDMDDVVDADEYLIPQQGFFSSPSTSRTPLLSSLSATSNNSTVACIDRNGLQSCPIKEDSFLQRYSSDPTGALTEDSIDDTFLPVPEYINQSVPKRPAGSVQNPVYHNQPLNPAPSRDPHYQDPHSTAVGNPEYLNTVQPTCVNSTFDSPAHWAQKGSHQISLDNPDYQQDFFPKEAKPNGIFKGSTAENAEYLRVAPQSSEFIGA
Vascular endothelial growth factor receptor 2 (Homo sapiens), sequence (P35968 whole entry, the tested form may be a part): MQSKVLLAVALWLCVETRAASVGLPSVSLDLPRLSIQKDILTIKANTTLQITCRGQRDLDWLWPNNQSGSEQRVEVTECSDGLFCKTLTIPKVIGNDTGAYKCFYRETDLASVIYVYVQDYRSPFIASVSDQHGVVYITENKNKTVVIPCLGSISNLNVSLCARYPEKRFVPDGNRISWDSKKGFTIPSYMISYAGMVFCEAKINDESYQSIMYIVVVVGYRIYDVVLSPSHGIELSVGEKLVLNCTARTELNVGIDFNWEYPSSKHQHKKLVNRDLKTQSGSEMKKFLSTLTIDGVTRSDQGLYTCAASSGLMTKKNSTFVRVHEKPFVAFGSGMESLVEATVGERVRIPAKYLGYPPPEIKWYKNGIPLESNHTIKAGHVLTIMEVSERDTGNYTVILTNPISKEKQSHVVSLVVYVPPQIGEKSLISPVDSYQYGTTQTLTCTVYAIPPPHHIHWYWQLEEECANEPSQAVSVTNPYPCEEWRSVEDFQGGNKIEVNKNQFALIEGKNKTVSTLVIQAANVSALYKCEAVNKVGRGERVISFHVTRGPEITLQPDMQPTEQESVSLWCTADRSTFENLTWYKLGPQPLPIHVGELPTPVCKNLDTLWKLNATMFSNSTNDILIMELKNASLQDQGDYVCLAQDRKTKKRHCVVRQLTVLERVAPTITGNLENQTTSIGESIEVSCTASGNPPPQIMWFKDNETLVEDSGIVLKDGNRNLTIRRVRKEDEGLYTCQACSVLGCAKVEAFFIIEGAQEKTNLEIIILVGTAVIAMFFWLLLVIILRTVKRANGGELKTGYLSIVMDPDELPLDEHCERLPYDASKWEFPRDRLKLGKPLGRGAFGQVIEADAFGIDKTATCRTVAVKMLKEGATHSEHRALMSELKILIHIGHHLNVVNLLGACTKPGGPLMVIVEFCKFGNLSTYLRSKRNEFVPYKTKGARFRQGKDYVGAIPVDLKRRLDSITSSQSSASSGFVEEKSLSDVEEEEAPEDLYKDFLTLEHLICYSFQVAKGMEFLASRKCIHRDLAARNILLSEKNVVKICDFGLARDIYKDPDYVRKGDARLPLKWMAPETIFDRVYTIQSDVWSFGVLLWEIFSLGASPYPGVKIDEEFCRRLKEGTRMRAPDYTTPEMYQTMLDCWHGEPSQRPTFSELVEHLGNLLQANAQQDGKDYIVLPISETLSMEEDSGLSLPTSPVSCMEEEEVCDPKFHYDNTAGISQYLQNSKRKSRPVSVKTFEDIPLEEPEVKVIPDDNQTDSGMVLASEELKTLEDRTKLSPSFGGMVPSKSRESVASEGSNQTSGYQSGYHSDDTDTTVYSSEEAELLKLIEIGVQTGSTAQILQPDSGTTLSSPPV

Structure (SMILES)	inhibition [1]	inhibition [2]	IC50 [3]	IC50 [4]
O=C(/C=C/c1ccccc1)Nc1cc(Nc2ccc(O)cc2)ncn1	1.3%	-3.7%	–	–
CCOC(=O)CCC(=O)Nc1cc(Nc2cccc(OC)c2)ncn1	11.3%	-7.1%	–	–
COc1cccc(Nc2cc(Nc3ccc(S(N)(=O)=O)cc3)ncn2)c1	12.4%	-8.8%	1230 nM	> 10000 nM
COc1ccc(Nc2cc(NC(=O)/C=C/c3ccccc3)ncn2)cc1	9.3%	8.7%	–	–
COc1cccc(Nc2cc(NC(=O)/C=C/c3ccccc3)ncn2)c1	9.3%	-0.4%	–	–
CCOc1ccc(Nc2cc(NC(=O)/C=C/c3ccc(OC)cc3)ncn2)cc1	20.4%	0.7%	–	–
COc1ccc(Nc2cc(NC(=O)c3ccc(F)cc3)ncn2)cc1	-3.4%	0.5%	–	–
COc1ccc(OC)c(Nc2cc(Nc3cc(OC)ccc3OC)ncn2)c1	13.6%	-2.7%	–	–
CCOC(=O)c1ccc(Nc2cc(NC(=O)CCC(=O)O)ncn2)cc1	4.9%	-5.4%	–	–
O=C(/C=C/c1ccc(F)cc1)Nc1cc(Nc2ccc(Cl)cc2Cl)ncn1	2.5%	-2.9%	–	–
O=C(Nc1cc(N2CCOCC2)ncn1)c1ccccc1	10.1%	-1.8%	–	–
Clc1cccc(Nc2cc(Nc3cccc(Br)c3)ncn2)c1	20%	-3.6%	–	–
O=C(O)CCCC(=O)Nc1cc(Nc2cccc(Br)c2)ncn1	6.5%	-1.1%	> 10000 nM	70 nM
O=C(O)CCC(=O)Nc1cc(Nc2cccc(C(=O)O)c2)ncn1	10.9%	–	–	–
Clc1cccc(Nc2cc(Nc3cccc(Cl)c3)ncn2)c1	0.6%	-9.8%	–	–
CCOC(=O)CCCC(=O)Nc1cc(Nc2cc(OC)ccc2OC)ncn1	0.9%	-9.3%	–	–
CCCC(C)OC(=O)CCC(=O)Nc1cc(Nc2cccc(Br)c2)ncn1 (stereo unspecified)	14.8%	-4.9%	–	–
O=C(O)CCCC(=O)Nc1cc(Nc2ccc(Cl)cc2)ncn1	18%	-7.2%	944 nM	> 10000 nM
O=C(/C=C/c1ccc(F)cc1Br)Nc1cc(Nc2ccc(N3CCOCC3)cc2)ncn1	0.6%	-2.8%	–	–
COc1ccc(/C=C/C(=O)Nc2cc(N3CCN(C)CC3)ncn2)cc1	1.7%	-6.1%	–	–
CCOC(=O)CCC(=O)Nc1cc(Nc2ccc(Cl)cc2)ncn1	22.5%	-3.6%	–	–
O=C(/C=C/c1ccc(F)cc1Br)Nc1cc(N2CCOCC2)ncn1	5.7%	-7.1%	–	–
O=C(O)CCC(=O)Nc1cc(Nc2cccc(Br)c2)ncn1	19.2%	-5.3%	–	–
CCOC(=O)c1c(Nc2cc(NC(=O)CCC(=O)OC(C)C)ncn2)sc2c1CCCC2	16.4%	-4.1%	–	–
O=C(Nc1cc(Nc2ccc(N3CCOCC3)cc2)ncn1)c1ccc(F)cc1	1.7%	3.5%	–	–
COc1cccc(Nc2cc(NC(=O)c3ccccc3)ncn2)c1	-0.2%	-6%	–	–

Structure (SMILES)	inhibition [1]	inhibition [2]	IC50 [3]	IC50 [4]
COc1ccc(/C=C/C(=O)Nc2cc(Nc3ccc(Cl)cc3Cl)ncn2)cc1	6.1%	-4%	–	–
Clc1ccc(Nc2cc(Nc3ccc4[nH]ncc4c3)ncn2)cc1	-1.4%	-5.3%	–	–
O=C(Nc1cc(Nc2cccc(Cl)c2)ncn1)c1ccc(F)cc1	-0.6%	4.2%	–	–
COc1ccc(OC)c(Nc2cc(Nc3ccc(Cl)cc3)ncn2)c1	6.5%	-8.2%	–	–
O=C(Nc1cc(Nc2ccc(Cl)cc2)ncn1)c1ccccc1	-1.4%	-1.3%	–	–
Fc1ccc(Nc2cc(Nc3ccc(Cl)cc3)ncn2)cc1	6.1%	1.8%	–	–
O=C(/C=C/c1ccccc1)Nc1cc(Nc2ccc(N3CCOCC3)cc2)ncn1	-5%	-0.3%	–	–
CN1CCN(c2cc(NC(=O)CCCC(=O)O)ncn2)CC1	13.6%	-2.3%	–	–
CCNc1cc(Nc2cccc(Cl)c2)ncn1	6.9%	-7.7%	> 10000 nM	170 nM
Clc1ccc(Nc2cc(Nc3cccc(Cl)c3)ncn2)cc1	7.3%	-3.4%	–	–
O=C(/C=C/c1ccc(F)cc1)Nc1cc(Nc2ccc(Cl)cc2)ncn1	10.1%	3.1%	–	–
COc1cccc(Nc2cc(NC(=O)c3ccc(F)cc3)ncn2)c1	20.8%	4.3%	–	–
CCOC(=O)CCC(=O)Nc1cc(Nc2cccc(Br)c2)ncn1	5.7%	-7.1%	933 nM	> 10000 nM
CCNc1cc(Nc2cc(OC)ccc2OC)ncn1	34.5%	-0.4%	–	–
COc1ccc(/C=C/C(=O)Nc2cc(Nc3ccc(Cl)cc3)ncn2)cc1	0.9%	-8.8%	–	–
CCOC(=O)CCC(=O)Nc1cc(Nc2cccc(C(=O)OCC)c2)ncn1	19.7%	2.6%	–	–
O=C(Nc1cc(Nc2cccc(Cl)c2)ncn1)c1ccccc1	-6.2%	-5.8%	–	–
CCCC(C)OC(=O)CCC(=O)Nc1cc(Nc2cccc(C(=O)OC(C)CCC)c2)ncn1 (stereo unspecified)	4.9%	-5%	–	–
COc1ccc(OC)c(Nc2cc(NCCc3cccs3)ncn2)c1	14.6%	-8.2%	102 nM	125 nM
CCOc1ccc(Nc2cc(NC(=O)c3ccc(F)cc3)ncn2)cc1	5.3%	5.9%	–	–
COc1ccc(Nc2cc(NC(=O)c3ccccc3)ncn2)c([N+](=O)[O-])c1	8.9%	5.2%	–	–
COc1ccc(OC)c(Nc2cc(Nc3ccc(S(N)(=O)=O)cc3)ncn2)c1	26.2%	-8.2%	467 nM	779 nM
Cc1ccc(Nc2cc(NC(=O)c3ccc(F)cc3)ncn2)cc1	10.9%	-4.8%	–	–
CCOC(=O)c1ccc(Nc2cc(Nc3ccc(C(=O)OCC)cc3)ncn2)cc1	3.7%	0%	–	–
Fc1ccc(Nc2cc(Nc3ccc(F)cc3)ncn2)cc1	16.8%	0.5%	–	–
CC(C)OC(=O)CCC(=O)Nc1cc(Nc2ccc(C(=O)OC(C)C)cc2)ncn1	4.9%	-2.3%	–	–

Structure (SMILES)	inhibition [1]	inhibition [2]	IC50 [3]	IC50 [4]
O=C(/C=C/c1ccc(F)cc1Br)Nc1cc(Nc2ccc(Cl)cc2Cl)ncn1	15.2%	-4.6%	–	–
CCOC(=O)CCC(=O)Nc1cc(NCCc2cccs2)ncn1	13.6%	–	–	–
CN1CCN(c2cc(NC(=O)/C=C/c3ccc(F)cc3)ncn2)CC1	7.7%	-6.1%	–	–
COc1cccc(Nc2cc(NC(=O)CCC(=O)O)ncn2)c1	12.4%	0.5%	–	–
COc1cc(Nc2cc(Nc3ccc(Cl)cc3)ncn2)cc(OC)c1OC	37.1%	1.2%	> 10000 nM	901 nM
CN1CCN(c2ccc(Nc3cc(NC(=O)/C=C/c4ccc(F)cc4)ncn3)cc2)CC1	21.8%	-5.4%	–	–
CCOC(=O)CCC(=O)Nc1cc(Nc2cc(OC)ccc2OC)ncn1	9.7%	-8.8%	–	–
O=C(/C=C/c1ccc(F)cc1)Nc1cc(Nc2ccc(N3CCOCC3)cc2)ncn1	1.3%	-3.9%	–	–
COc1cccc(Nc2cc(Nc3cccc(Br)c3)ncn2)c1	20.5%	–	–	–
COc1ccc(Nc2cc(NC(=O)/C=C/c3ccccc3)ncn2)c([N+](=O)[O-])c1	2.5%	-4.9%	–	–
CCOc1cccc(Nc2cc(NC(=O)c3ccc(F)cc3)ncn2)c1	6.1%	2.2%	–	–
CCOc1ccc(Nc2cc(NC(=O)/C=C/c3ccccc3)ncn2)cc1	0.6%	1.5%	–	–
CCOC(=O)CCC(=O)Nc1cc(Nc2ccc(N3CCN(C)CC3)cc2)ncn1	4.9%	-6.6%	–	–
COc1cccc(Nc2cc(Nc3ccc(Cl)cc3)ncn2)c1	12.8%	-4%	–	–
COc1ccc(Nc2cc(NC(=O)/C=C/c3ccc(F)cc3Br)ncn2)c([N+](=O)[O-])c1	11.3%	-2.3%	–	–
CCOC(=O)CC(=O)Nc1cc(Nc2ccc(F)cc2)ncn1	1.7%	-1.1%	–	–
COc1ccc(/C=C/C(=O)Nc2cc(Nc3cccc(Br)c3)ncn2)cc1	8.5%	-5.4%	–	–
O=C(O)CCCC(=O)Nc1cc(Nc2ccccc2Br)ncn1	16.8%	-9.3%	–	–
CC(C)OC(=O)CCC(=O)Nc1cc(Nc2ccc(F)cc2)ncn1	2.5%	-6.5%	–	–
COc1ccc(/C=C/C(=O)Nc2cc(N3CCOCC3)ncn2)cc1	7.3%	-4.8%	–	–
O=C(O)CCC(=O)Nc1cc(Nc2cccc(Cl)c2)ncn1	0.6%	-3.6%	–	–
Clc1ccc(Nc2cc(Nc3ccc(Cl)cc3)ncn2)cc1	8.5%	-1.3%	–	–
CN1CCN(c2ccc(Nc3cc(NC(=O)CCC(=O)O)ncn3)cc2)CC1	18.8%	–	–	–
CCOC(=O)CCC(=O)Nc1cc(Nc2ccc(S(N)(=O)=O)cc2)ncn1	7.7%	-3.6%	–	–
CCOC(=O)CCC(=O)Nc1cc(Nc2ccc(C(=O)OCC)cc2)ncn1	6.5%	-4.6%	–	–
